Eight molecules from ChEMBL document CHEMBL1152621, “Synthesis and discovery of pyrazole-5-carbohydrazide N-glycosides as inducer of autophagy in A549 lung cancer cells” (Bioorg Med Chem, 2009) can be followed below.

The source made the active and inactive calls. The rule behind the calls is not given here.

For data set [1], the system named is A549. Description: Effect on cell morphology in human A549 cells assessed as induction of vacuolization at 40 uM after 48 hrs by phase contrast microscopy. It is filed as functional, cell-based. A digest of the protocol: (§1)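 A549 in RPMI 1640 with 10% bovine calf serum, 80 U/ml gentamicin, 37 °C, 5% CO2; seeded at 6250/cm2. Treated with compound or left untreated for 24 or 48 h. Morphology (vacuoles, cell number) photographed at 400× under inverted phase contrast microscope.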

Data set [2] concerns A549. Description: Induction of necrosis in human A549 cells at 40 uM after 48 hrs assessed as increase in LDH release. It is filed as cell-based. The following applies: a549, 48 h. A digest of the protocol:
(§2)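 A549 treated 48 h at 20 or 40 µM, 0.1% DMSO control; culture medium collected and LDH release measured with a commercial lactate dehydrogenase kit; mean ± SE, n = 3.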
Background: LDH leaks from cells whose membrane has failed.

Data set [3] concerns A549. Description: Growth inhibition of human A549 cells after 48 hrs by sulforhodamine B assay. It is filed as functional, cell-based. The conditions noted are these: A549, 48 h. The procedure, abridged: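 A549 (RPMI 1640, 10% bovine calf serum, seeded 6250/cm2) exposed 24 h after seeding to compound at 10, 20 or 40 µM, 0.1% DMSO control, for 24 or 48 h. TCA fixation 1 h at 4 °C, 0.4% SRB in 1% acetic acid, dye dissolved in 10 mM Tris base pH 10.5, OD 510 nm; mean ± SE, n = 3.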
(In general: In SRB staining, fixed cells bind dye roughly in proportion to their protein.)

Data set [4] deals with A549. Description: Induction of autophagy in human A549 cells assessed as increase in LC3-II protein level at 20 uM after 24 hrs by Western blot. Format: functional, cell-based. The procedure, abridged: (§3)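 A549 treated 24 or 48 h at 20 or 40 µM. Lysis in 0.5% SDS/Tris pH 7.5 buffer with protease inhibitors; Bradford protein; 15% SDS-PAGE, PVDF, milk block; anti-LC3b, anti-p62, anti-β-actin overnight 4 °C, HRP secondaries, chemiluminescence on X-ray film. Levels normalized to β-actin, expressed as percent of control.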
In general terms: Immunoblotting shows a protein as a band on a membrane.

Data set [5] deals with A549. The data set can be described thus: Induction of autophagy in human A549 cells assessed as increase in LC3-II protein level at 20 uM after 48 hrs by Western blot. It is filed as functional, cell-based. A digest of the protocol: as §3
Data set [6] relates to A549. Description: Effect on cell morphology in human A549 cells assessed as decrease in cell number at 20 uM after 24 hrs by phase contrast microscopy. It is filed as functional, cell-based. A digest of the protocol: as §1
Data set [7] relates to A549. The data set can be described thus: Induction of necrosis in human A549 cells at 20 uM after 48 hrs assessed as increase in LDH release. Format: cell-based. The following applies: a549, 48 h. The procedure, abridged:
as §2

In data set [8] the test system is A549. Description: Induction of autophagy in human A549 cells assessed as decrease in p62 protein level at 20 uM after 24 hrs by Western blot. Format: functional, cell-based. A digest of the protocol:
as §3

Data set [9] deals with A549. Description: Effect on cell morphology in human A549 cells assessed as induction of vacuolization at 20 uM after 24 hrs by phase contrast microscopy. It is filed as functional, cell-based. A digest of the protocol: as §1
Data set [10] deals with A549. Description: Induction of autophagy in human A549 cells assessed as decrease in p62 protein level at 20 uM after 48 hrs by Western blot. It is filed as functional, cell-based. A digest of the protocol:
as §3

The subject of data set [11] is A549. Description: Effect on cell morphology in human A549 cells assessed as decrease in cell number at 20 uM after 48 hrs by phase contrast microscopy. It is filed as functional, cell-based. The procedure, abridged: as §1
Data set [12] has as its system A549. The data set can be described thus: Induction of autophagy in human A549 cells assessed as increase in LC3-II protein level at 40 uM after 24 hrs by Western blot. It is filed as functional, cell-based. A digest of the protocol: as §3
For data set [13], the system named is A549. The data set can be described thus: Induction of autophagy in human A549 cells assessed as decrease in p62 protein level at 40 uM after 48 hrs by Western blot. Format: functional, cell-based. The procedure, abridged: as §3
Data set [14] relates to A549. Description: Effect on cell morphology in human A549 cells assessed as decrease in cell number at 40 uM after 24 hrs by phase contrast microscopy. It is filed as functional, cell-based. A digest of the protocol: as §1
For data set [15], the system named is A549. The data set can be described thus: Induction of autophagy in human A549 cells assessed as decrease in p62 protein level at 40 uM after 24 hrs by Western blot. Format: functional, cell-based. A digest of the protocol:
as §3

The subject of data set [16] is A549. Description: Effect on cell morphology in human A549 cells assessed as induction of vacuolization at 40 uM after 24 hrs by phase contrast microscopy. It is filed as functional, cell-based. The procedure, abridged:
as §1

Data set [17] deals with A549. Description: Effect on cell morphology in human A549 cells assessed as decrease in cell number at 40 uM after 48 hrs by phase contrast microscopy. It is filed as functional, cell-based. A digest of the protocol: as §1
Data set [18] deals with A549. Description: Induction of autophagy in human A549 cells assessed as increase in LC3-II protein level at 40 uM after 48 hrs by Western blot. It is filed as functional, cell-based. A digest of the protocol: as §3

Turning to `COc1ccc(-c2cc(C(=O)NN[C@@H]3O[C@H](CO)[C@@H](O)[C@H](O)[C@H]3O)n(Cc3ccc(C(C)(C)C)cc3)n2)cc1`, in the data set on A549 [1], the outcome was Active. Also, in the data set with A549 [2], the Activity entry is “Non-toxic”. Also, the IC50 in the data set with A549 [3] turned out to be 38.9 µM.
The matching figures for `O=C(NN[C@@H]1O[C@H](CO)[C@@H](O)[C@H](O)[C@H]1O)c1cc(-c2ccc(Cl)cc2)nn1Cc1ccc(Cl)nc1`: “Active”, “Non-toxic” and 35 µM.
For `CC(C)(C)c1ccc(Cn2nc(-c3ccc(Cl)cc3)cc2C(=O)NN[C@@H]2OC[C@@H](O)[C@H](O)[C@H]2O)cc1`, the outcome in the data set with A549 [4] was inactive. The Activity result with A549 [2] is reported as “Toxic”; in the data set on A549 [7], “Non-toxic”. Also, the result with A549 [5], in the data set with A549 [6], in the data set on A549 [8], in the data set with A549 [9], in the data set on A549 [10] and in the data set on A549 [11] was Active. The molecule also showed an IC50 in the data set with A549 [3] of 13.9 µM.
With `COc1ccc(-c2cc(C(=O)NN[C@@H]3OC[C@@H](O)[C@H](O)[C@H]3O)n(Cc3ccc(C(C)(C)C)cc3)n2)cc1`, the outcome in the data set on A549 [1] was Active. For the same molecule, the Activity result in the data set with A549 [2] was “Non-toxic”. The molecule further registered an IC50 in the data set on A549 [3] of 24.9 µM.
Consider `CC(C)(C)c1ccc(Cn2nc(-c3ccc(Cl)cc3)cc2C(=O)NN[C@@H]2O[C@H](CO)[C@@H](O)[C@H](O)[C@H]2O)cc1`, for which the result with A549 [12] was inactive. Besides, the Activity entry in the data set with A549 [2] was “Non-toxic”. For the same molecule, the outcome with A549 [13], in the data set with A549 [14], in the data set with A549 [15], with A549 [16], in the data set with A549 [17] and with A549 [18] was Active. Moreover, the IC50 in the data set on A549 [3] was 26.6 µM.
In the case of `CC(C)(C)c1ccc(Cn2nc(-c3ccccc3)cc2C(=O)NN[C@@H]2O[C@H](CO)[C@@H](O)[C@H](O)[C@H]2O)cc1`, the outcome with A549 [12] was inactive. The Activity result in the data set with A549 [2] is recorded as “Non-toxic”. Besides, the outcome in the data set on A549 [13], with A549 [14], in the data set on A549 [15], with A549 [16], in the data set with A549 [17] and in the data set with A549 [18] was Active. In the data set with A549 [3], this molecule gave an IC50 of 21.6 µM.
For the molecule `O=C(NN[C@@H]1O[C@H](CO)[C@@H](O)[C@H](O)[C@H]1O)c1cc(-c2ccc(Cl)cc2)nn1Cc1ccccc1`, the Activity entry with A549 [2] is “Non-toxic”. Also, the IC50 in the data set with A549 [3] turned out to be 31.8 µM.
`CC(C)(C)c1ccc(Cn2nc(-c3ccccc3)cc2C(=O)NN[C@@H]2OC[C@@H](O)[C@H](O)[C@H]2O)cc1`: the result in the data set with A549 [12] was inactive. Also, the Activity result in the data set with A549 [2] was “Non-toxic”. In addition, the outcome in the data set with A549 [13], with A549 [14], in the data set with A549 [15], with A549 [16], in the data set with A549 [17] and in the data set on A549 [18] was Active. The concentration for half-maximal inhibition (IC50) with A549 [3] was 15.2 µM.

In general, IC50 refers to the point on the concentration scale where inhibition reaches its midpoint. Low values mean greater potency, high ones weaker potency.
